Laboratory results published in ChEMBL document CHEMBL2412986, “Design, synthesis and evaluation of novel 2-hydroxypyrrolobenzodiazepine-5,11-dione analogues as potent angiotensin converting enzyme (ACE) inhibitors” (Bioorg Med Chem, 2013).

Experiments:
[1] = target: T1, Angiotensin-converting enzyme (Oryctolagus cuniculus) (UniProt P12822); assay: Inhibition of rabbit lung ACE assessed as hydrolysis of hippuryl-histidyl-leucine to hippuric acid and histidyl-leucine at 1 uM after 30 mins relative to control
T1 sequence (whole entry): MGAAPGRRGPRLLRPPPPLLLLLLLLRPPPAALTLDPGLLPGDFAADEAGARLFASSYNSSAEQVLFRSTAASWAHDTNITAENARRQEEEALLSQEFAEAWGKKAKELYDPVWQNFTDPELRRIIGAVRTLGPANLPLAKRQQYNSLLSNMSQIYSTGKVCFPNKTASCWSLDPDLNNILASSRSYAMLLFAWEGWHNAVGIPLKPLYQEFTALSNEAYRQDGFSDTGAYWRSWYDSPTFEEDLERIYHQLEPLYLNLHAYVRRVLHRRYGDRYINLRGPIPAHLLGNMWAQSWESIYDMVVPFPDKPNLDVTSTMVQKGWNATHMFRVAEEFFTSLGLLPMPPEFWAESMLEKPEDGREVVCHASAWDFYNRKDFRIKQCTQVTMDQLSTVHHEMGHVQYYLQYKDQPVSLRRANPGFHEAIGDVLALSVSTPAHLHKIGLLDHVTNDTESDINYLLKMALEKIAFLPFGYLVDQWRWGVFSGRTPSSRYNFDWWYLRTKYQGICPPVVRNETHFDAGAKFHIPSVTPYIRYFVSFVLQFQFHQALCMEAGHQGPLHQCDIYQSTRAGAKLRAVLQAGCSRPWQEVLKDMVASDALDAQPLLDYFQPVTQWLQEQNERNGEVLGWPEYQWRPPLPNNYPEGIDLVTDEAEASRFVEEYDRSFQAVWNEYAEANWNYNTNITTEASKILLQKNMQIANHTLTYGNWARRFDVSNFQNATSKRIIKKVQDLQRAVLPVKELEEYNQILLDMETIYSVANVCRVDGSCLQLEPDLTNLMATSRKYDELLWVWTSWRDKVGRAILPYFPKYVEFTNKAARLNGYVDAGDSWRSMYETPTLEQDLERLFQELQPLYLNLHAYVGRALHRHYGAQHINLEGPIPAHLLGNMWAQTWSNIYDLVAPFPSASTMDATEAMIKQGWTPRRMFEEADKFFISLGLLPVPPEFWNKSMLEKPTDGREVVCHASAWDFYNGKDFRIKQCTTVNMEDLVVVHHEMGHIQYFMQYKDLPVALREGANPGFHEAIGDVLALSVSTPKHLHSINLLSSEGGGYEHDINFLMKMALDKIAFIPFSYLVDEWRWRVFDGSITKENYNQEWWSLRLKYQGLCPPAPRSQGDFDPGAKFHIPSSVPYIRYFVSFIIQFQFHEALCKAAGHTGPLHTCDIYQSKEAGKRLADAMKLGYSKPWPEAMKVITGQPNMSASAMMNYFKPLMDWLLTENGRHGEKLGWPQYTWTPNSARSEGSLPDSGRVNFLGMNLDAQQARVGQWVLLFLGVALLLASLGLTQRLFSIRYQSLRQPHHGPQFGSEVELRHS
Outline: (§1)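 Enzyme is the supernatant of rabbit lung acetone powder homogenized in 0.05 M sodium borate pH 8.2 with 0.3 M NaCl and 0.5% Triton X-100 at 4 °C, spun 15,000 rpm for 60 min. Reaction uses borate/NaCl buffer and 5 mM HHL stock, 30 min at 37 °C. Hippuric acid read colorimetrically at 410 nm, in triplicate. % inhibition = 100 − (A_test/A_control)×100. Single-point screen at 1.0 µM; IC₅₀ from plots of % inhibition against serial concentrations.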

[2] = Ratio of IC50 for rabbit lung ACE to IC50 for HEK293 cells
A549 = assay: Cytotoxicity against human A549 cells assessed as cell survival after 24 hrs by MTT assay; format: cell-based; settings: A549, 24 h
Outline: (§2)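 HEK 293 (normal) and A549 (cancer) cells seeded at 1×10^4 cells/well in DMEM with 10% FBS, grown 24 h at 37 °C under CO₂, then exposed to compounds alongside vehicle control for 24 h. MTT (5 mg/mL, 10 µl) added for 4 h, formazan dissolved in DMSO, absorbance read at 540 nm. Survival relative to control cells; EC₅₀ by probit analysis.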

HEK293 = assay: Cytotoxicity against HEK293 cells assessed as cell survival after 24 hrs by MTT assay; format: cell-based; settings: Homo sapiens, HEK293, 24 h; outline: as §2
[3] = Ratio of IC50 for rabbit lung ACE to IC50 for human A549 cells
[4] = target: T2, Angiotensin-converting enzyme (Oryctolagus cuniculus, UniProt P12822); assay: Inhibition of rabbit lung ACE assessed as hydrolysis of hippuryl-histidyl-leucine to hippuric acid and histidyl-leucine after 30 mins; outline: as §1
T2 sequence (P12822 whole entry): T1 sequence (whole entry)

## COC(=O)c1ccc(CN2C(=O)[C@@H]3C[C@@H](O)CN3C(=O)c3ccccc32)cc1
[1]
  inhibition: 28%

## O=C1[C@@H]2C[C@@H](O)CN2C(=O)c2ccccc2N1Cc1cc(Br)cs1
[2]
  Ratio IC50: 1000
A549
  IC50: 361 µM
HEK293
  IC50: 281 µM
[1]
  inhibition: 80%
[3]
  Ratio IC50: 1000
[4]
  IC50: 0.272 µM

## O=C1[C@@H]2C[C@@H](O)CN2C(=O)c2ccccc2N1Cc1c(F)c(F)c(F)c(F)c1F
[1]
  inhibition: 28%

## CCOC(=O)CN1C(=O)[C@@H]2C[C@@H](O)CN2C(=O)c2ccccc21
[1]
  inhibition: 28%

## O=C(CN1C(=O)[C@@H]2C[C@@H](O)CN2C(=O)c2ccccc21)c1ccc(Br)cc1
[1]
  inhibition: 28%

## CN1C(=O)[C@@H]2C[C@@H](O)CN2C(=O)c2ccccc21
[1]
  inhibition: 28%

## O=C1[C@@H]2C[C@@H](O)CN2C(=O)c2ccccc2N1Cc1ccc(Br)cc1
[2]
  Ratio IC50: 1000
A549
  IC50: 487 µM
HEK293
  IC50: 496 µM
[1]
  inhibition: 75%
[3]
  Ratio IC50: 1000
[4]
  IC50: 0.658 µM

## CCOC(=O)[C@H](CCc1ccccc1)N[C@@H](C)C(=O)N1[C@H](C(=O)O)C[C@@H]2CCC[C@@H]21 [RAMIPRIL]
A549
  IC50: 392 µM
HEK293
  IC50: 414 µM
[4]
  IC50: 0.253 µM

## COc1cccc(CN2C(=O)[C@@H]3C[C@@H](O)CN3C(=O)c3ccccc32)c1
[1]
  inhibition: 28%

## O=C(O)c1ccc(CN2C(=O)[C@@H]3C[C@@H](O)CN3C(=O)c3ccccc32)cc1
[1]
  inhibition: 28%

## O=C1Nc2ccccc2C(=O)N2C[C@H](O)C[C@@H]12
[1]
  inhibition: 57%

## O=C1[C@@H]2C[C@@H](O)CN2C(=O)c2ccccc2N1Cc1cccc2c1oc1ccccc12
[1]
  inhibition: 28%

## CCOC(=O)[C@H](CCc1ccccc1)N[C@H]1CCc2ccccc2N(CC(=O)O)C1=O [BENAZEPRIL]
A549
  IC50: 358 µM
HEK293
  IC50: 301 µM
[4]
  IC50: 0.212 µM

## NCCCC[C@H](N[C@@H](CCc1ccccc1)C(=O)O)C(=O)N1CCC[C@H]1C(=O)O [LISINOPRIL ANHYDROUS]
A549
  IC50: 307 µM
HEK293
  IC50: 443 µM
[4]
  IC50: 0.262 µM

## O=C1[C@@H]2C[C@@H](O)CN2C(=O)c2ccccc2N1Cc1ccc([N+](=O)[O-])cc1
[1]
  inhibition: 28%

## CC(=O)CN1C(=O)[C@@H]2C[C@@H](O)CN2C(=O)c2ccccc21
[1]
  inhibition: 28%

## O=C1[C@@H]2C[C@@H](O)CN2C(=O)c2ccccc2N1Cc1ccc([N+](=O)[O-])c(Cl)c1
[1]
  inhibition: 28%

## Nc1ccc(CN2C(=O)[C@@H]3C[C@@H](O)CN3C(=O)c3ccccc32)cc1
[1]
  inhibition: 28%

## O=C1[C@@H]2C[C@@H](O)CN2C(=O)c2ccccc2N1Cc1cc(F)cc(F)c1Cl
[1]
  inhibition: 28%

## O=C(CN1C(=O)[C@@H]2C[C@@H](O)CN2C(=O)c2ccccc21)c1ccc(Cl)cc1
[1]
  inhibition: 28%

## O=C1[C@@H]2C[C@@H](O)CN2C(=O)c2ccccc2N1Cc1cc(F)cc(F)c1
[1]
  inhibition: 28%

## O=C1[C@@H]2C[C@@H](O)CN2C(=O)c2ccccc2N1Cc1cccc(Cl)c1
[1]
  inhibition: 28%

## O=C1[C@@H]2C[C@@H](O)CN2C(=O)c2ccccc2N1Cc1cccc(Br)c1
[2]
  Ratio IC50: 1000
A549
  IC50: 400 µM
HEK293
  IC50: 398 µM
[1]
  inhibition: 86%
[3]
  Ratio IC50: 1000
[4]
  IC50: 0.418 µM

## COc1cc(CN2C(=O)[C@@H]3C[C@@H](O)CN3C(=O)c3ccccc32)cc(OC)c1OC
[2]
  Ratio IC50: 1000
A549
  IC50: 419 µM
HEK293
  IC50: 331 µM
[1]
  inhibition: 91%
[3]
  Ratio IC50: 1000
[4]
  IC50: 0.376 µM

## COc1ccc(CN2C(=O)[C@@H]3C[C@@H](O)CN3C(=O)c3ccccc32)cc1
[1]
  inhibition: 28%

## O=C1[C@@H]2C[C@@H](O)CN2C(=O)c2ccccc2N1Cc1ccc(Cl)c(F)c1
[1]
  inhibition: 28%
